Data set [1] has as its target T1, Proteinase-activated receptor 2 (Homo sapiens, UniProt P55085).
T1 sequence (P55085 whole entry): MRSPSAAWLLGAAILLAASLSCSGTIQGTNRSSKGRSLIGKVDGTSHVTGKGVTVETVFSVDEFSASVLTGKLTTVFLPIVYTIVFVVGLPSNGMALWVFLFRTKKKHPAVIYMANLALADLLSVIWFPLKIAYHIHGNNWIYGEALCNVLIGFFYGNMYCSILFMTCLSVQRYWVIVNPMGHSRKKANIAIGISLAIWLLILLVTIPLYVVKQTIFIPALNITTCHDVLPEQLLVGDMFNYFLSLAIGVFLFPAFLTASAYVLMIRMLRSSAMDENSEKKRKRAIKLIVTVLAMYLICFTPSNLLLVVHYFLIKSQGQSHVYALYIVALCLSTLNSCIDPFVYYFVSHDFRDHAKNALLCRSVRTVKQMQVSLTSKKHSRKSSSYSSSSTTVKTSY
As to the kind of experiment: (§1) Antagonist activity at PAR2 in human MDA-MB-231 cells assessed as inhibition of SLIGKV-NH2-induced intracellular calcium mobilization preincubated for 15 mins followed by SLIGKV-NH2 addition by Fluo-4-AM dye based fluorescence assay. It counts as functional, cell-based. The method, boiled down: (§2)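 Confluent adherent cells (~48 h growth in 96-well plates) loaded with Fluo-4/AM calcium dye; antagonist added before PAR2 agonist SLIGKV-NH2 at 5 μM. IC50 from four-variable nonlinear regression of concentration–response data, N = 3 on one plate, SEM error bars.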

For data set [2], the target named is T1, Proteinase-activated receptor 2. Nature of the data set: (§3) Antagonist activity at PAR2 in human EAhy926 cells assessed as inhibition of SLIGKV-NH2-induced intracellular calcium mobilization preincubated for 15 mins followed by SLIGKV-NH2 addition by Fluo-4-AM dye based fluorescence assay. It counts as functional, cell-based. The method, boiled down:
as §2

Data set [3] deals with Proteinase-activated receptor 2 (Homo sapiens) (UniProt P55085). As to the kind of experiment: (§4) Antagonist activity at PAR2 in human EAhy926 cells assessed as inhibition of trypsin-induced intracellular calcium mobilization preincubated for 15 mins followed by trypsin addition by Fluo-4-AM dye based fluorescence assay. It counts as functional, cell-based. The method, boiled down:
(§5)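 Fluo-4/AM-loaded confluent cells; antagonist added before 5 nM trypsin as PAR2-activating protease; calcium mobilization concentration–response fitted for IC50.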

For a further data set, the species on record is Homo sapiens. Nature of the data set: (§6) Antagonist activity at PAR1/PAR2 in human EAhy926 cells assessed as inhibition of SFLLRN-NH2-induced intracellular calcium mobilization preincubated for 15 mins followed by SFLLRN-NH2 addition by Fluo-4-AM dye based fluorescence assay. It counts as cell-based. The method, boiled down: (§7)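 Cells cultured to confluence over ~48 h in 96-well plates, Fluo-4/AM loaded; antagonist added, then PAR1/2 agonist SFLLRN-NH2 at 3.16 μM. Curves from triplicate wells on a single plate fitted by four-variable nonlinear regression for IC50; SEM reported.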
For orientation: Calcium assays in cells follow changes in intracellular calcium, usually with a dye or a luminescent sensor.

The target of data set [4] is T2, Proteinase-activated receptor 1 (Homo sapiens) (UniProt P25116).
T2 sequence (whole entry): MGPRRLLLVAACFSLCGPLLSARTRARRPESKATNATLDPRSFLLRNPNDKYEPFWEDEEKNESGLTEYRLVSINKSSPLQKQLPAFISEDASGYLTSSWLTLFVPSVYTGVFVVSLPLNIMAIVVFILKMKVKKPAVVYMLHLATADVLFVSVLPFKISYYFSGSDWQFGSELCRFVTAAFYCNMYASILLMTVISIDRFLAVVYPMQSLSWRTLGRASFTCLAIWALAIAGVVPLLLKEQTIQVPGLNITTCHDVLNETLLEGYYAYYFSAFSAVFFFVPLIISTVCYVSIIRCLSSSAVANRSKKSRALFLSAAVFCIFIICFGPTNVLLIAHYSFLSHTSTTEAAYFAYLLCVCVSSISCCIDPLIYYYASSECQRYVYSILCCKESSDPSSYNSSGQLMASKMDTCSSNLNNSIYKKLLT
As to the kind of experiment: (§8) Antagonist activity at PAR1 in human EAhy926 cells assessed as inhibition of TFLLRN-NH2-induced intracellular calcium mobilization preincubated for 15 mins followed by TFLLRN-NH2 addition by Fluo-4-AM dye based fluorescence assay. It counts as functional, cell-based. The essentials:
(§9)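 Adherent cells grown in 96-well plates to confluence (~48 h), loaded with Fluo-4/AM; antagonist added, then PAR1 agonist TFLLRN-NH2 at 5 μM. Concentration–response curves from N = 3 on a single plate, fitted by four-variable nonlinear regression to give IC50; errors as SEM.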

Data set [5] deals with Proteinase-activated receptor 2 (Homo sapiens) (UniProt P55085). Described as §3. It counts as functional, cell-based. The essentials:
as §2

Data set [6] in a line: (§10) Antagonist activity at PAR1/PAR2 in human MDA-MB-231 cells assessed as inhibition of SFLLRN-NH2-induced intracellular calcium mobilization preincubated for 15 mins followed by SFLLRN-NH2 addition by Fluo-4-AM dye based fluorescence assay. It counts as cell-based. The method, boiled down: as §7
Data set [7] has as its target T3, Proteinase-activated receptor 1 (Homo sapiens, UniProt P25116).
T3 sequence (P25116 whole entry): T2 sequence (whole entry)
The data set is described as §8. Type of data set: functional, cell-based. The essentials: as §9

A short description of data set [8]: Half life in mouse plasma at 10 uM by LC-MS/MS analysis. Type of data set: ADME, cell-free.
The target of data set [9] is T3, Proteinase-activated receptor 1. Nature of the data set: (§11) Antagonist activity at PAR1 in human MDA-MB-231 cells assessed as inhibition of TFLLRN-NH2-induced intracellular calcium mobilization preincubated for 15 mins followed by TFLLRN-NH2 addition by Fluo-4-AM dye based fluorescence assay. It counts as functional, cell-based. The essentials: as §9
Data set [10] is described as follows: as §6. The note with it: EA.hy 926. Type of data set: cell-based. The essentials: as §7
The target in data set [11] is T3, Proteinase-activated receptor 1. Nature of the data set: (§12) Antagonist activity at PAR1 in human EAhy926 cells assessed as inhibition of thrombin-induced intracellular calcium mobilization preincubated for 15 mins followed by thrombin addition by Fluo-4-AM dye based fluorescence assay. It counts as functional, cell-based. The essentials:
(§13)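 Fluo-4/AM-loaded confluent EA.hy926 monolayers; antagonist added before 1 nM thrombin as activating protease; calcium mobilization curves fitted for IC50.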

Data set [12] has as its target T1, Proteinase-activated receptor 2. The data set is described as §4. Type of data set: functional, cell-based. The method, boiled down:
as §5

For data set [13], the target named is T2, Proteinase-activated receptor 1 (Homo sapiens). The data set is described as §12. Type of data set: functional, cell-based. The method, boiled down:
as §13

The target of data set [14] is Proteinase-activated receptor 2 (Homo sapiens) (UniProt P55085). The description is as §1. Type of data set: functional, cell-based. The method, boiled down:
as §2

A further data set relates to MDA-MB-231. Described as §10. Type of data set: cell-based. The essentials:
as §7

Data set [15] addresses T2, Proteinase-activated receptor 1 (Homo sapiens). The description is as §11. Type of data set: functional, cell-based. The method, boiled down: as §9

Activity calls are given as the source filed them. Where only a bound is given, the exact number is not on record here.

For `COCc1cn(CCOCCOCCOCCOCCOCCOCCOCCOCCOCCOCCNC(=O)CCC(=O)N2CCN(C(=O)c3cn4nc(-c5ccc(F)cc5)cc(C(C)C)c4n3)C(C)(C)C2)nn1`, the results for the IC50 in data set [1] and in data set [2] were 0.86 µM and 7 µM, respectively. For the same compound, the inhibition result (in data set [3]; in the data set filed under Homo sapiens) was “inactive” throughout.

`CC1(C)CN(C(=O)[C@H]2CC[C@H](C(=O)NCCOCCOCCOCCOCCOCCOCCOCCOCCOCCOCCn3cc(CCC(=O)NCC[C@H](NC(=O)[C@H](Cc4ccc(F)c(F)c4)NC(=O)Nc4ccc5c(CN6CCCC6)nn(Cc6c(Cl)cccc6Cl)c5c4)C(=O)NCc4ccccc4)nn3)CC2)CCN1C(=O)c1cn2nc(-c3ccc(F)cc3)cc(-c3ccc(F)cc3)c2n1`: the inhibition entry (in [4]; in data set [5]; in the data set listed under Homo sapiens) was “Active” in each case.

Turning to `CC(C)c1cc(-c2ccc(F)cc2)nn2cc(C(=O)N3CCN(C(=O)CCC(=O)NCCOCCOCCOCCOCCOCCOCCOCCOCCOCCOCCOCCOCCOCCOCCOCCOCCOCCOCCOCCOCCOCCOCCOCCn4cc(CCC(=O)NCC[C@H](NC(=O)[C@H](Cc5ccc(F)c(F)c5)NC(=O)Nc5ccc6c(CN7CCCC7)nn(Cc7c(Cl)cccc7Cl)c6c5)C(=O)NCc5ccccc5)nn4)CC3(C)C)nc12`, the IC50 (usually the concentration needed to halve the response being measured) stood at 3.3 µM in [6]; 0.18 µM in [7]; 3.5 µM in data set [1]; 3.3 µM in [2]; 0.14 µM in data set [9]; 0.15 µM in [10]. In data set [11], the IC50 turned out to be 0.36 µM. In addition, in data set [8], the half-life (as a rule, the time needed for the level to fall by half in the phase considered) at 10 µM was 5.6 h. For the same compound, the inhibition entry in data set [3] was “inactive”.

For the compound `CC1(C)CN(C(=O)[C@H]2CC[C@H](C(=O)NCCOCCOCCOCCOCCOCCOCCn3cc(CCC(=O)NCC[C@H](NC(=O)[C@H](Cc4ccc(F)c(F)c4)NC(=O)Nc4ccc5c(CN6CCCC6)nn(Cc6c(Cl)cccc6Cl)c5c4)C(=O)NCc4ccccc4)nn3)CC2)CCN1C(=O)c1cn2nc(-c3ccc(F)cc3)cc(-c3ccc(F)cc3)c2n1`, the inhibition entry (in data set [4]; in [5]; in the data set listed under Homo sapiens) was “Active” in each case.

In the case of `CC(C)c1cc(-c2ccc(F)cc2)nn2cc(C(=O)N3CCN(C(=O)CCC(=O)O)CC3(C)C)nc12`, the figures for the IC50 in [1], in [2] and in data set [12] were 0.48 µM, 0.1 µM and 0.002 µM, respectively.

In the case of `NCC[C@H](NC(=O)[C@H](Cc1ccc(F)c(F)c1)NC(=O)Nc1ccc2c(CN3CCCC3)nn(Cc3c(Cl)cccc3Cl)c2c1)C(=O)NCc1ccccc1` [RWJ-58259], the IC50 in data set [9] stood at 0.005 µM.

On to `NCCOCCOCCOCCOCCOCCOCCOCCOCCn1cc(CCC(=O)NCC[C@H](NC(=O)[C@H](Cc2ccc(F)c(F)c2)NC(=O)Nc2ccc3c(CN4CCCC4)nn(Cc4c(Cl)cccc4Cl)c3c2)C(=O)NCc2ccccc2)nn1`, for which the values for the IC50 in [7], in data set [9] and in [10] were 0.097 µM, 0.01 µM and 0.074 µM, respectively. In addition, in [13], the inhibition result is “Active”.

Consider `CC1(C)CN(C(=O)[C@H]2CC[C@H](C(=O)NCCOCCOCCOCCOCCOCCOCCOCCOCCn3cc(CCC(=O)NCC[C@H](NC(=O)[C@H](Cc4ccc(F)c(F)c4)NC(=O)Nc4ccc5c(CN6CCCC6)nn(Cc6c(Cl)cccc6Cl)c5c4)C(=O)NCc4ccccc4)nn3)CC2)CCN1C(=O)c1cn2nc(-c3ccc(F)cc3)cc(-c3ccc(F)cc3)c2n1`, for which the inhibition result (in data set [4]; in [5]; in the data set listed under Homo sapiens) was “Active” in each case.

As to `CC(C)c1cc(-c2ccc(F)cc2)nn2cc(C(=O)N3CCN(C(=O)CCC(=O)NCCOCCOCCOCCOCCOCCOCCn4cc(CCC(=O)NCC[C@H](NC(=O)[C@H](Cc5ccc(F)c(F)c5)NC(=O)Nc5ccc6c(CN7CCCC7)nn(Cc7c(Cl)cccc7Cl)c6c5)C(=O)NCc5ccccc5)nn4)CC3(C)C)nc12`, the IC50 was 0.03 µM in [7], greater than 50 µM in [2] and 3 µM in data set [10].

With `CC1(C)CN(C(=O)[C@H]2CC[C@H](C(=O)O)CC2)CCN1C(=O)c1cn2nc(-c3ccc(F)cc3)cc(-c3ccc(F)cc3)c2n1`, the inhibition result in data set [14] and in [5] was “Active” each time.

As for `CC(C)c1cc(-c2ccc(F)cc2)nn2cc(C(=O)N3CCN(C(=O)CCC(=O)NCCOCCOCCOCCOCCOCCOCCOCCOCCn4cc(CCC(=O)NCC[C@H](NC(=O)[C@H](Cc5ccc(F)c(F)c5)NC(=O)Nc5ccc6c(CN7CCCC7)nn(Cc7c(Cl)cccc7Cl)c6c5)C(=O)NCc5ccccc5)nn4)CC3(C)C)nc12`, the IC50 in data set [7] was 0.13 µM; in [2], greater than 50 µM; in data set [10], 3 µM.

For `CC(C)c1cc(-c2ccc(F)cc2)nn2cc(C(=O)N3CCN(C(=O)CCC(=O)NCCOCCOCCOCCOCCOCCOCCOCCOCCOCCOCCn4cc(CCC(=O)NCC[C@H](NC(=O)[C@H](Cc5ccc(F)c(F)c5)NC(=O)Nc5ccc6c(CN7CCCC7)nn(Cc7c(Cl)cccc7Cl)c6c5)C(=O)NCc5ccccc5)nn4)CC3(C)C)nc12`, the IC50 in data set [7] was 0.04 µM; in data set [2], greater than 50 µM; in data set [10], greater than 50 µM.

As to `CC(C)c1cc(-c2ccc(F)cc2)nn2cc(C(=O)N3CCN(C(=O)CCC(=O)NCCCCCC(=O)NCCOCCOCCOCCOCCOCCOCCOCCOCCOCCOCCOCCOCCOCCOCCOCCOCCOCCOCCOCCOCCOCCOCCOCCN=[N+]=[N-])CC3(C)C)nc12`, the inhibition entry in data set [14] and in data set [5] was “inactive” each time.

Consider `CC(C)c1cc(-c2ccc(F)cc2)nn2cc(C(=O)N3CCN(C(=O)CCC(=O)NCCCCC(=O)NCCOCCOCCOCCOCCOCCOCCOCCOCCOCCOCCOCCOCCOCCOCCOCCOCCOCCOCCOCCOCCOCCOCCOCCn4cc(CCC(=O)NCC[C@H](NC(=O)[C@H](Cc5ccc(F)c(F)c5)NC(=O)Nc5ccc6c(CN7CCCC7)nn(Cc7c(Cl)cccc7Cl)c6c5)C(=O)NCc5ccccc5)nn4)CC3(C)C)nc12`, for which the inhibition result (in the data set with MDA-MB-231; in data set [4]; in data set [14]; in data set [5]; in data set [15]; in the data set filed under Homo sapiens) was “inactive” throughout.

Values taken from ChEMBL document CHEMBL4308922, “Design and Evaluation of Heterobivalent PAR1-PAR2 Ligands as Antagonists of Calcium Mobilization” (ACS Med Chem Lett, 2019).
